{"source": "paper PMC4826778", "about": "(Bioconjugate chemistry, 2015)", "key": {"[1]": {"assay": "Photophysical characterization", "format": "physicochemical", "conditions": "for ΦF: reference quinine sulfate"}, "[2]": {"conditions": "reaction of 5 with benzyl azide in the same solvent system; cited from earlier work"}, "MCF-7 cells [3]": {"tested_on": "MCF-7 cells", "assay": "MTT cell toxicity assay", "format": "cell-based", "conditions": "24 h exposure, click reaction of cyclooctyne 5 with azide 2 or 21", "method_in_brief": "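MCF-7 cells were seeded at 1 × 10⁴ cells/mL and exposed to a range of concentrations of azide and cyclooctyne for 24 h at 37 °C in 5% CO₂. MTT (5 mg/mL solution) was added for 4 h. Medium was removed, DMSO added, and OD read at 595 nm. Viability was calculated as OD sample / OD untreated control × 100%.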"}, "[4]": {"assay": "Parallel artificial membrane permeability assay", "format": "in vitro ADME", "conditions": "for % Fraction Absorbed / Log Pe: 75 μM; for % Fraction Absorbed: 16 h, ambient temperature; for Log Pe: log of the effective permeability coefficient", "method_in_brief": "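PAMPA used a polycarbonate filter (0.45 μm pore) coated for 5 min with lecithin (1% or 4% in dodecane). Donor wells held test compound at 75 μM in 5% DMSO/PBS; acceptor wells held PBS. Plates were incubated 16 h at ambient temperature with gentle shaking. Acceptor concentration was measured by UV-Vis against a theoretical-equilibrium solution. Log Pe was calculated by the Wohnsland–Faller equation; at least triplicate.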"}, "MCF-7 cells [5]": {"tested_on": "MCF-7 cells", "assay": "Fluorescence microscopy of in-cell click reaction", "format": "cell-based", "conditions": "1 μM azide and 1 μM cyclooctyne 5", "method_in_brief": "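MCF-7 cells were seeded at 5 × 10⁵ cells/mL on chambered coverglass and grown overnight at 37 °C in DMEM/F12 with 5% FBS. Azide (1 μM in reduced-serum medium) was added for 4 h, followed by three PBS (pH 7.5) washes. Cyclooctyne (1 μM) was then added for 16 h at 37 °C, followed by three more washes. Imaging used 360/40 excitation and 470/40 emission filters. Controls were azide only, cyclooctyne only, and preformed adduct. 0.1% trypan blue was used for quenching.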"}, "[6]": {"assay": "Kinetic analysis of SPAAC reaction by 1H NMR", "conditions": "reaction with cyclooctyne 5 in ACN-d6/D2O (3:1, v/v)"}, "[7]": {"assay": "Water solubility of azido nucleosides", "format": "physicochemical"}, "[8]": {"assay": "Frequency-domain fluorescence lifetime measurements in solution", "format": "physicochemical", "method_in_brief": "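Frequency-domain lifetimes were measured in solution (MeOH) in a 2 × 10 mm quartz cuvette at 18 °C. Excitation was a frequency-modulated 280 nm LED, with emission collected through a 305 nm long-pass filter. PPO in ethanol (τ = 1.4 ns) served as lifetime reference. Modulation-phase data were fitted to a multi-exponential decay model, judged by residuals and χ².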"}, "[9]": {"conditions": "In 50 mM phosphate buffer pH 7.0"}}, "data": [{"compound": "5-(1,2,3-Triazol-1H-yl)uridine-MFCO adduct [Compound 27]", "values": [{"measurement": "εmax", "setting": "[1]", "value": 7100, "unit": "M^−1cm^1"}, {"measurement": "λmax(emi)", "setting": "[1]; [9]", "value": "339/434"}, {"measurement": "λmax(emi)", "setting": "[1]; In DMSO", "value": "331/419"}, {"measurement": "Brightness", "setting": "[1]; In MeOH", "value": 0.06, "unit": "M^−1cm^1"}, {"measurement": "Stokes shift", "setting": "[1]; In MeOH", "value": 58, "unit": "nm"}, {"measurement": "λmax(abs)", "setting": "[1]; In MeOH", "value": 269, "unit": "nm"}, {"measurement": "λmax(emi)", "setting": "[1]; In MeOH", "value": "327/412"}, {"measurement": "ΦF", "setting": "[1]; In MeOH", "value": 0.009}]}, {"compound": "OCC1C2CCC#CCCC12", "note": "(stereo not shown) [Compound 5]", "values": [{"measurement": "second order rate constant k", "setting": "[2]", "value": 0.14, "unit": "M⁻¹ s⁻¹"}, {"measurement": "non-cytotoxic dosage", "setting": "MCF-7 cells [3]", "value": 1, "unit": "µM"}]}, {"compound": "[N-]=[N+]=Nc1nc(N)c2ncn([C@@H]3O[C@H](CO)[C@@H](O)[C@H]3O)c2n1", "note": "[Compound 19, 2-azidoadenosine]", "values": [{"measurement": "% Fraction Absorbed", "setting": "[4]", "value": 22, "unit": "%"}, {"measurement": "Log Pe", "setting": "[4]", "value": "−0.5", "unit": "cm/s"}, {"measurement": "fluorescence localization in live cells", "setting": "MCF-7 cells [5]", "value": "fluorescence localized in the nucleus"}]}, {"compound": "[N-]=[N+]=Nc1nc2c(N)ncnc2n1[C@@H]1O[C@H](CO)[C@@H](O)[C@H]1O", "note": "[Compound 1, 8-azidoadenosine]", "values": [{"measurement": "second order rate constant", "setting": "[6]", "value": 0.11, "unit": "M⁻¹ s⁻¹"}, {"measurement": "water solubility", "setting": "[7]", "value": "easily water soluble"}]}, {"compound": "[N-]=[N+]=Nc1nc2c(N)ncnc2n1[C@@H]1O[C@H](CO)[C@@H](O)[C@@H]1O", "note": "[Compound 2, 8-azido-9-(β-D-arabinofuranosyl)adenine]", "values": [{"measurement": "non-cytotoxic dosage", "setting": "MCF-7 cells [3]", "value": 1, "unit": "µM"}, {"measurement": "% Fraction Absorbed", "setting": "[4]", "value": 18, "unit": "%"}, {"measurement": "Log Pe", "setting": "[4]", "value": "−0.5", "unit": "cm/s"}, {"measurement": "Permeability (fraction absorbed)", "setting": "[4]; 150 μM concentration", "value": "b Permeability for 2 at a 150 μM concentration was also 18%."}, {"measurement": "water solubility", "setting": "[7]", "value": "easily water soluble"}, {"measurement": "fluorescence localization in live cells", "setting": "MCF-7 cells [5]", "value": "strong fluorescent localization to the nucleus"}, {"measurement": "fluorescence of azide substrate", "setting": "[1]", "value": "no fluorescence"}]}, {"compound": "[N-]=[N+]=Nc1cn([C@@H]2O[C@H](CO)[C@@H](O)[C@H]2O)c(=O)[nH]c1=O", "note": "[Compound 21, 5-azidouridine]", "values": [{"measurement": "non-cytotoxic dosage", "setting": "MCF-7 cells [3]", "value": 1, "unit": "µM"}, {"measurement": "fluorescence localization in live cells", "setting": "MCF-7 cells [5]", "value": "fluorescence localized in the nucleus"}, {"measurement": "fluorescence of azide substrate", "setting": "[1]", "value": "no noticeable fluorescence"}]}, {"compound": "8-(1,2,3-Triazol-1H-yl)adenosine-MFCO adduct [Compound 17]", "values": [{"measurement": "τ1", "setting": "[8]; In MeOH", "value": 0.10, "unit": "ns"}, {"measurement": "τ2", "setting": "[8]; In MeOH", "value": 0.90, "unit": "ns"}, {"measurement": "τ3", "setting": "[8]; In MeOH", "value": 5.30, "unit": "ns"}, {"measurement": "f1", "setting": "[8]; In MeOH, fractional contribution of τ1", "value": 0.46, "unit": "%"}, {"measurement": "f2", "setting": "[8]; In MeOH, fractional contribution of τ2", "value": 0.39, "unit": "%"}, {"measurement": "f3", "setting": "[8]; In MeOH, fractional contribution of τ3", "value": 0.15, "unit": "%"}, {"measurement": "τaverage", "setting": "[8]; in vitro (methanol solution)", "value": 1.20, "unit": "ns"}, {"measurement": "εmax", "setting": "[1]", "value": 16400, "unit": "M^−1cm^1"}, {"measurement": "λmax(emi)", "setting": "[1]; [9]", "value": 399, "unit": "nm"}, {"measurement": "λmax(emi)", "setting": "[1]; In DMSO", "value": 397, "unit": "nm"}, {"measurement": "Brightness", "setting": "[1]; In MeOH", "value": 0.10, "unit": "M^−1cm^1"}, {"measurement": "Stokes shift", "setting": "[1]; In MeOH", "value": 111, "unit": "nm"}, {"measurement": "λmax(abs)", "setting": "[1]; In MeOH", "value": 271, "unit": "nm"}, {"measurement": "λmax(emi)", "setting": "[1]; In MeOH", "value": 399, "unit": "nm"}, {"measurement": "λmax(exc)", "setting": "[1]; In MeOH", "value": 288, "unit": "nm"}, {"measurement": "ΦF", "setting": "[1]; In MeOH", "value": 0.006}]}, {"compound": "[N-]=[N+]=Nc1nc2c(N)ncnc2n1[C@H]1C[C@H](O)[C@@H](CO)O1", "note": "[Compound 4, 8-azido-2′-deoxyadenosine]", "values": [{"measurement": "% Fraction Absorbed", "setting": "[4]", "value": 20, "unit": "%"}, {"measurement": "Log Pe", "setting": "[4]", "value": "−0.5", "unit": "cm/s"}]}]}
